In the library only some 0.99% were active in any assay of this set; here they are far more common.
LYPLA1 inh: blocks human lysophospholipase 1, a PME1 counter-screen | O75608 | recombinant LYPLA1, FP-Rh probe fluorescence polarization | inhibition, % at 5.9 µM | actives 0.16% (n = 320,000) | AID 2174;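 active = inhibition above the mean of all tested compounds plus 3 SD, set per campaign, cut at about 14% in these data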;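 note: inhibitors block serine hydrolase probe labeling of LYPLA1 so polarization falls; 0% = enzyme with DMSO and 100% = wells lacking LYPLA1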
Target sequence (O75608 whole entry, looked up): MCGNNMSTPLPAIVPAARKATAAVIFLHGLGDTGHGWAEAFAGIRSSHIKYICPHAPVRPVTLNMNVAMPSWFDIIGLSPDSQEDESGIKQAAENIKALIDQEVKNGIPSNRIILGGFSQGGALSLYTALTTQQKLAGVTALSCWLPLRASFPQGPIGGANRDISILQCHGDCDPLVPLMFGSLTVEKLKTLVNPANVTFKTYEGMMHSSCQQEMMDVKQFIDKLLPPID
RBBP9 inhibitor: blocks human serine hydrolase RBBP9; recombinant RBBP9, FP-Rh probe fluorescence polarization; actives 0.2% (n = 220,000); inhibition, % at 7.94 µM; AID 1515;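 active = inhibition above the campaign mean of all tested compounds plus 3 SD, cut at about 14% in these data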;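 note: plate controls were DMSO wells with RBBP9 for no effect and wells lacking RBBP9 protein for full effect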
Target sequence (O75884 whole entry, looked up): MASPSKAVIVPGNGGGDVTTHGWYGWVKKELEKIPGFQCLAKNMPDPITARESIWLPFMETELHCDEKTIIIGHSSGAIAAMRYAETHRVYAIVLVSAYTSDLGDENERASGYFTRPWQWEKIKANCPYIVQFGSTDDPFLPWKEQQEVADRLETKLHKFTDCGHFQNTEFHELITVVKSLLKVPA
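Test system: recombinant human RBBP9; Timing: 30 min then 45 min, 25 °C; Detection: fluorescence polarization; Control set: RBBP9 with DMSO as uninhibited control, no-protein wells as full inhibition; Compound dosing: one concentration, 7.94 µM nominal, 0.794% DMSO; Probe or stimulus: FP-Rh activity-based probe, 375 nM before mixing.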
Fam108B counter: Fam108B inhibition, counter-screen for RBBP9 inhibitors; recombinant Fam108B, FP-Rh probe fluorescence polarization; inhibition, % at 9.51 µM; actives 0.33% (n = 300,000); AID 1947;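 active = inhibition above the screen mean inhibition plus 3 SD, computed separately per campaign, cut at about 18% in these data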;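 note: inhibitors lower polarization as less probe binds the enzyme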
PME-1 inh: PME-1 (human) inhibition; actives 0.53% (n = 320,000); AID 2130; recombinant PME-1, FP-Rh probe fluorescence polarization; inhibition, % at 5.9 µM; Q9Y570;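 active = inhibition above the campaign mean of all compounds plus 3 SD, cut at about 26% in these data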;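 note: competitive labeling of PME-1 active site by serine hydrolase directed probe; 0% = PME-1 with DMSO and 100% = wells lacking PME-1 enzyme; inhibitors block probe labeling so polarization falls and inhibition rises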
LYPLA2 counter: blocks human lysophospholipase 2, a PME1 counter-screen; inhibition, % at 5.9 µM; actives 0.38% (n = 320,000); recombinant LYPLA2, FP-Rh probe fluorescence polarization; AID 2177; O95372;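 active = inhibition above the screen-wide mean plus 3 SD, limit set per campaign, cut at about 26% in these data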;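 note: 0% = LYPLA2 with DMSO and 100% = wells lacking LYPLA2 enzyme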
Target sequence (O95372 whole entry, looked up): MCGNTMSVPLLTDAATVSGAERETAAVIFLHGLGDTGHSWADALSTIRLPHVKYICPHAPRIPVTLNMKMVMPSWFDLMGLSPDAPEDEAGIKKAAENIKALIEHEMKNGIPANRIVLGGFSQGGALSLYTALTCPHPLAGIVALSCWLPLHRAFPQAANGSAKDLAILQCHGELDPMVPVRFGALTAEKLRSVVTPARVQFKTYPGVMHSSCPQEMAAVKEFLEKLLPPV
Numbers without * were called inactive; nt = no result given.

SMILES | LYPLA1 inh | RBBP9 inhibitor | Fam108B counter | PME-1 inh | LYPLA2 counter
Cc1ccc(NC(=O)/C(=C\c2ccc([N+](=O)[O-])cc2)NC(=O)c2ccccc2)cc1 | -5.5 | -5.3 | -6.7 | -15.3 | -12.2
COc1ccc(N/C=C2/CCCCC2=O)cc1 | -1.0 | -7.1 | 3.6 | 0.6 | 2.7
O=C(NCCC1=CCCCC1)C1CCN(S(=O)(=O)c2cccs2)CC1 | 0.6 | -9.7 | -0.7 | 28.5* | 0.4
Cc1csc(NC(=O)[C@@H]2CCCN2C(=O)c2cccs2)n1 | -0.8 | -2.7 | -3.7 | -3.6 | 2.0
N#CC1=C(N)C(C#N)(C#N)C(c2cccnc2)C2CN(C(=O)OCc3ccccc3)CC=C12 (stereo not drawn) | 3.3 | -7.9 | -0.2 | 28.3* | 16.1
COc1ccc(Nc2cnn(-c3nc4ccccc4s3)c(=O)c2Cl)cc1 | -2.8 | -4.9 | 1.6 | 29.1* | 11.4
Nc1c(C(=O)Nc2ccc(Br)cc2)sc2nc(-c3ccco3)ccc12 | -22.2 | -8.0 | 14.4 | 36.2* | -13.7
CC(C)c1ccc2c(c1)C1(NN=C(c3ccccc3)S1)C(=O)N2 (stereo not drawn) | 2.1 | -1.8 | 6.9 | 33.2* | 4.7
COc1ccc(N2C(=O)[C@@H]3[C@H](C2=O)[C@H]2c4ccccc4C=CN2[C@@H]3C(=O)Nc2ccccc2)cc1 | 1.1 | 1.4 | 24.6* | 13.3 | 6.8
Cc1ccc(NC(=O)CN2C(=O)S/C(=C\c3cccn3-c3cccc(C(=O)O)c3)C2=O)c(C)c1 | -5.4 | -8.5 | -33.0 | -1.6 | 30.2*
Cc1nc([N+](=O)[O-])c(Br)n1CC(=O)c1ccccc1 | 1.2 | -6.7 | 1.6 | -1.9 | 6.5
CC(C)S(=O)(=O)c1csc(NC(=O)Nc2cccc([N+](=O)[O-])c2)c1Cl | -10.3 | -19.5 | -14.3 | 27.6* | -6.9
CCCCCCC(=O)Nc1nc(C)c(-c2csc(Nc3cc(OC)ccc3OC)n2)s1 | -13.3 | 0.0 | 10.7 | 35.4* | -2.3
CCC(C)Nc1nc(N)c([N+](=O)[O-])c(Nc2cc(OC)ccc2OC)n1 (stereo not drawn) | 1.0 | -4.0 | 4.8 | 28.2* | -6.7
Cc1onc(NC(=O)NC(=O)c2c(Cl)cccc2Cl)c1Br | 0.4 | nt | -2.6 | 26.4* | 1.8
Cc1ccc(C(=O)N2CCN(c3ccc(NC(=O)c4cccnc4)cc3)CC2)cc1 | 0.3 | -9.0 | 4.3 | -7.6 | 17.3
CCC(=O)Nc1nc(C)c(-c2csc(Nc3cccc(O)c3)n2)s1 | 4.0 | nt | 16.4 | 30.1* | 12.4
Cc1ccc(N2C(=O)C3CCC(C)(C2=O)C3(C)C)cc1 (stereo not drawn) | 1.3 | -4.8 | -1.4 | -2.0 | 4.2
COCCNC(=O)C(=O)NNC(=O)CCc1ccccc1 | 0.5 | -6.1 | -2.0 | -1.7 | 5.0
CCN(CC)S(=O)(=O)c1cc(NC(=O)C(C)N2CCN(c3ccccn3)CC2)ccc1C (stereo not drawn) | 1.1 | 1.0 | 2.7 | 29.3* | 0.9
Cc1ccc2sc(NNC(=O)c3cc(=O)c4ccccc4o3)nc2c1C | -1.9 | -9.9 | 9.2 | 46.0* | 5.6
CCc1ccc2[nH]c(O)c(N=NC3=NC(=O)CS3)c2c1 | 4.8 | 0.9 | 17.0 | 31.6* | 3.0
O=c1oc2ccccc2cc1-c1nc2c(s1)CCc1ccccc1-2 | -8.7 | -6.6 | 1.1 | -4.2 | -14.4
COc1ccc(NC(=O)CN(C)C(=O)CCCc2nc3ccccc3s2)cc1 | 0.8 | nt | -0.6 | 0.0 | 1.8
COc1cccc(NC(=O)Nc2ccc3c(c2)N(C)C(=O)CS3)c1 | -21.9 | -0.1 | 15.1 | 32.3* | 3.0
SMILES | LYPLA1 inh | RBBP9 inhibitor | Fam108B counter | PME-1 inh | LYPLA2 counter
Cc1cc(C(=O)OCC(=O)Nc2cc(S(=O)(=O)N(C)C)ccc2C)c2ccccc2n1 | 0.8 | -10.5 | -0.1 | 28.3* | 2.5
CCCC1Oc2ccccc2C(=O)N(CC(=O)c2ccc3c(c2)OCCO3)C1=O (stereo not drawn) | -7.0 | nt | -4.1 | 0.0 | -13.4
CC(=O)Nc1ccc(S(=O)(=O)N2CCN(c3ncccn3)CC2)cc1 | 2.0 | nt | 4.2 | -1.2 | 2.8
Cc1ccc2cc(C#N)c(SCc3nnc(-c4ccccc4[N+](=O)[O-])o3)nc2c1 | -5.3 | -2.1 | 3.8 | 34.7* | -8.0
CCOc1ccccc1NC(=O)c1cc(SC)ccc1Cl | -0.8 | -6.6 | -1.3 | 8.2 | -2.2
CCCCN(CC)CCCNC(=O)c1cn(CC)c2ccc(S(=O)(=O)N3CCc4ccccc4C3)cc2c1=O | 1.2 | 8.5 | -1.3 | 35.6* | -8.2
C(=N\Nc1nc2ccccc2s1)/c1cccs1 | 0.6 | -4.0 | 9.4 | 21.9 | 4.2
Cc1ccc(NC(=O)CCC(=O)c2ccc(Cl)s2)nc1 | -3.9 | nt | nt | -9.1 | -1.3
Cc1cc2nc3c(=O)n(CCc4ccccc4)c(=O)[nH]c3nc2cc1N | -3.4 | -3.1 | 8.9 | 54.1* | 1.9
O=C1CN(C(=O)c2ccccc2F)C(c2ccccc2)c2cc(F)ccc2N1 (stereo not drawn) | 2.5 | nt | 1.0 | 30.0* | 9.1
CC1(C)CC(=O)C=C(c2cccnc2)C1 | -1.4 | nt | 0.2 | -0.3 | -5.3
O=C(NNc1nc2c(F)cccc2s1)c1cc(=O)c2ccccc2o1 | 0.0 | 4.1 | 3.5 | 54.5* | 0.5
O=c1[nH]c(S)c(/C=C2\C=Nc3ccccc32)s1 | 3.9 | -1.4 | 17.8 | 5.1 | 0.4
Cc1cccc2cc(C#N)c(SCC(=O)NNC(=O)Cc3ccccc3)nc12 | 1.0 | -5.5 | -23.8 | 0.2 | 2.0
CCn1cc(CN2CCCC(C(=O)c3ccc(-c4ccccc4)cc3)C2)cn1 (stereo not drawn) | -2.1 | -1.9 | 1.8 | 0.4 | -2.4
O=[N+]([O-])c1ccc(C(O)CN2CCN(Cc3ccccc3)CC2)cc1 (stereo not drawn) | -4.2 | nt | -2.6 | -2.1 | -3.2
Clc1cccc(Cl)c1C1Nc2cccc3cccc(c23)N1 | 0.2 | nt | 6.2 | 7.7 | 2.3
CC(C)(C)C(=O)Nc1nnc(SCC(=O)NC2CC2)s1 | -0.1 | nt | 1.1 | -7.1 | -1.6
O=C(CCC(F)(F)F)N1CCCC(N2CCN(c3cccc(Cl)c3)CC2)C1 (stereo not drawn) | -1.4 | nt | -6.9 | -5.9 | 30.2*
COc1cccc(-c2nnc(SC(C(=O)c3c[nH]c4ccccc34)c3ccccc3)n2C)c1 (stereo not drawn) | -9.7 | -1.0 | -3.1 | 56.0* | -19.9
Cn1c(=N)n(CC(=O)c2ccc(Br)cc2)c2ccccc21 | 0.8 | nt | 16.6 | 32.0* | 0.6
Cn1c(=O)c2c(ncn2CCC(=O)N/N=C/c2ccccc2)n(C)c1=O | 2.2 | -5.5 | 4.1 | 5.0 | 1.1
O=[N+]([O-])c1ccc(N2CCN(Cc3cccc([N+](=O)[O-])c3)CC2)cc1 | -0.7 | nt | 1.2 | 2.2 | 11.2
Cc1ccccc1OCC(=O)NC(=S)Nc1cccc2cc(O)ccc12 | -7.9 | nt | -0.6 | 28.4* | -8.1
CCCC(=O)Nc1ccc(C(=O)NNC(=O)COc2ccc(Br)c(C)c2)cc1 | -8.1 | -8.3 | -13.4 | -8.6 | -18.1
Oc1ccc(/C=N/Nc2ccnc3cc(Cl)ccc23)c(O)c1 | -1.7 | 12.8 | 3.5 | 26.9* | 3.3
